The source of these data is article PMC12667952 (bioRxiv, 2025).

The test system of one data set is GlyT2. Particulars: read-out: IC50 for GlyT2; cited from earlier work.
Another data set deals with CCI mice. The data set is described as follows: Cold allodynia. Format: in vivo, mouse. As to conditions: control compound gabapentin 100 mg/kg, by 2-hour time point. The essentials: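 CCI mice tested 14 days after surgery. […] Acetone-evoked cold allodynia scored before surgery, at t = 0 before dosing, and at 0.5, 1, 1.5, 2, 4 and 6 h. Expressed as % of maximal possible responses. Two-way ANOVA with Dunnett's test versus vehicle.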

The conditions of data set [1]: cited from earlier work.
Another data set relates to C57BL/6J mice. The data set is described as follows: Conditioned place preference. Format: in vivo, mouse. Particulars: 10 mg/kg, i.p., positive control.
Data set [2] addresses T1, hGlyT2^WT (Homo sapiens, UniProt Q9Y345).
T1 sequence (Q9Y345 1-797): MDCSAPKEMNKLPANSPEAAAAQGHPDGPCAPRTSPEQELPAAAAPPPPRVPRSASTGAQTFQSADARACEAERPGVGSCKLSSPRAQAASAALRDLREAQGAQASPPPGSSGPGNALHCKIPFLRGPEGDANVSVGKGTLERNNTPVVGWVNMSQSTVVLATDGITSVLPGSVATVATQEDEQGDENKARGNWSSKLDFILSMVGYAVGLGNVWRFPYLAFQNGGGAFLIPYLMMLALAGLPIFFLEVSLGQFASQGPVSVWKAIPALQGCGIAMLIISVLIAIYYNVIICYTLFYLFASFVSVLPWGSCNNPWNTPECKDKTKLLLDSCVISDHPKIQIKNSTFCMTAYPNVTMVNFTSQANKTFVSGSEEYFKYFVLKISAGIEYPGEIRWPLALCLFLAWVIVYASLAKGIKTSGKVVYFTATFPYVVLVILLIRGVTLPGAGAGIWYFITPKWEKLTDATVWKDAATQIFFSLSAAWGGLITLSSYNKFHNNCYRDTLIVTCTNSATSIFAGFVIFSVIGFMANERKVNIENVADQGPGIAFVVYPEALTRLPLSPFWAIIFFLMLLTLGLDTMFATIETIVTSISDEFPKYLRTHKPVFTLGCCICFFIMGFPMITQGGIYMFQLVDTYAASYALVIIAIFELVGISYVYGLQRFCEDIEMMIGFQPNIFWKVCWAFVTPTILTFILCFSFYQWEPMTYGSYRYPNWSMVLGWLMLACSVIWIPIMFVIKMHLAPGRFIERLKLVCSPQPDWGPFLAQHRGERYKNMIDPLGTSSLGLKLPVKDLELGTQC
Format: cell-based.

For data set [3], the target named is T2, hGlyT2^W215F (Homo sapiens, UniProt Q9Y345, W215F).
T2 sequence (Q9Y345 1-797 W215F): T1 sequence (Q9Y345 1-797) with W215F
It is filed as cell-based.

Data set [4] deals with T3, hGlyT2^D633E (Homo sapiens, UniProt Q9Y345, D633E).
T3 sequence (Q9Y345 1-797 D633E): T1 sequence (Q9Y345 1-797) with D633E
It is filed as cell-based.

The target of data set [5] is T1, hGlyT2^WT. The data set is described as follows: Sodium dependence of inhibition of glycine transport currents. Format: cell-based. As to conditions: IC50 at 100 mM Na+, 100 mM Na+, 300 μM glycine.
In data set [6] the target is T1, hGlyT2^WT. The data set is described as follows: Reversibility. It is filed as cell-based. A digest of the protocol:
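Xenopus oocytes injected with 20 ng hGlyT2 WT cRNA and held 3–6 days at 18 °C. Glycine currents recorded by two-electrode voltage clamp at −60 mV. Test compound applied at a single concentration (10 μM maximum), then washed out. Recovery of 30 µM glycine-evoked currents followed to 30 min, normalised to pre-inhibitor current. n ≥ 5 from at least two frogs.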

The target of data set [7] is T2, hGlyT2^W215F. The data set is described as follows: Reversibility. It is filed as cell-based.
The target in data set [8] is T3, hGlyT2^D633E. The data set is described as follows: Reversibility. Format: cell-based.
For data set [9], the system named is mice. Particulars: 50 mg/kg; cited from earlier work.
Data set [10] has as its system mice. As to conditions: 50 mg/kg; cited from earlier work. This is another data set of the same source.

Numbering of substitutions follows the chain as printed. Like-named read-outs stand apart in the source and are kept apart here.

For `CCCCOc1c(OC)cc(C(=O)NCC2(N(C)C)CCOCC2)cc1OC` [opiranserin], the 50% inhibitory concentration (IC50) – broadly, the concentration at which inhibition is half-maximal – in the data set on GlyT2 was 860 nM.

`NCC1(CC(=O)O)CCCCC1` [Gabapentin, reference compound]: the “Peak reduction of response rate to acetone stimulus” value with CCI mice is recorded as 75%.

For the compound `CCCCCCCC/C=C\CCCCCCCC(=O)N[C@H](CCCCN)C(=O)O` [oleoyl-D-lysine], the “Effects on inflammatory and acute nociceptive pain thresholds” value in data set [1] is on record as “no effects”.

With `CN1CC[C@]23c4c5ccc(O)c4O[C@H]2[C@@H](O)C=C[C@H]3[C@H]1C5` [morphine, reference compound], the “Preference for the paired chamber” value with C57BL/6J mice is given as “significant increase in preference for the paired chamber”.

With `COc1cc(C(=O)NCC2(N(C)C)CCCC2)cc(OC)c1OCc1ccccc1` [ORG25543, 4-(benzyloxy)-N-{[1-(dimethylamino)cyclopentyl]methyl}-3,5-dimethoxybenzamide, reference compound], the IC50 on hGlyT2^WT [2] was determined as 11.4 nM; at hGlyT2^WT [5], 17.6 nM. In addition, the “Decrease in potency of inhibition, W215F versus WT” value on hGlyT2^W215F [3] is reported as “~three-fold”. Besides, the “Reduction in potency of inhibition, D633E versus WT” value on hGlyT2^D633E [4] was ~ 14 fold. Besides, the “Glycine currents restored, of pre-inhibitor levels” value on hGlyT2^WT [6] (after 30 minutes washout) came out at 12.5%. In addition, the “Reversibility of inhibition (recovery of glycine-induced currents)” value on hGlyT2^WT [6] (washout, hGlyT2^WT) is given as “minimal restoration of glycine-induced currents 30-minutes post-ORG25543”. Further, the “Washout of inhibitor from hGlyT2^W215F” value at hGlyT2^W215F [7] was “significantly increased the rate of ORG25543 washout”. In addition, the “Washout of inhibitor from hGlyT2^D633E” value at hGlyT2^D633E [8] was “recovery from ORG25543 within five minutes”. Also, the Mechanical allodynia entry with mice [9] is given as “reversed mechanical allodynia”. The “Side effects coinciding with analgesic dose” value in the data set with mice [10] was “near-complete loss of rotarod performance, seizures and in one case, lethality”. Further, the “Effects on inflammatory and acute nociceptive pain thresholds” value in [1] is reported as “no effects”.
